This is an account of results in ChEMBL document CHEMBL1212881, “Design, synthesis, and structure-affinity relationships of regioisomeric N-benzyl alkyl ether piperazine derivatives as sigma-1 receptor ligands” (J Med Chem, 2010).

By Ki is commonly meant the equilibrium dissociation constant of an inhibitor or competing ligand from its target. Lower therefore signals a stronger hold on the target. As a reminder, the logD is lipophilicity at a set pH, counting ionised and neutral species.

Where only a bound is given, the exact number is not on record here.

The target of data set [1] is 5-hydroxytryptamine receptor 2B (Homo sapiens, UniProt P41595). Put plainly: Binding affinity to 5HT2B. In outline:
(§1)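 Ki values come from radioligand binding run by the NIMH Psychoactive Drug Screening Program (PDSP) under its standard conditions. Values are means ± SEM from triplicate assays.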

The target of data set [2] is T1, 5-hydroxytryptamine receptor 1A (Homo sapiens, UniProt P08908).
T1 sequence (P08908 whole entry): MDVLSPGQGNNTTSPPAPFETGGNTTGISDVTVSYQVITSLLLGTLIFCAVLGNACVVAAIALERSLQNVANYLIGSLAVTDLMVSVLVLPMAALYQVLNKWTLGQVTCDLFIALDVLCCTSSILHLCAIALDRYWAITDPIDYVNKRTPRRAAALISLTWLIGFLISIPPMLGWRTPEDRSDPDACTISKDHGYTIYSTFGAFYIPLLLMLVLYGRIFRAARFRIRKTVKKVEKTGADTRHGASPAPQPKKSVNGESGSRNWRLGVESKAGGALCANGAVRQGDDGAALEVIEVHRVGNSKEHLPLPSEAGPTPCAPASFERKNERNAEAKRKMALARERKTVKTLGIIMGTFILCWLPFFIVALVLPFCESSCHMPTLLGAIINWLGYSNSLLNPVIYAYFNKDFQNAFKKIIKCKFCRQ
Put plainly: Binding affinity to 5HT1A. In outline:
as §1

A further data set is filed under the species Rattus norvegicus. Put plainly: Selectivity ratio of Ki for rat sigma2 receptor to Ki rat sigma1 receptor. The essentials:
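The ratio is Ki(σ2) divided by Ki(σ1). σ1 Ki came from [³H](+)-pentazocine displacement in rat brain homogenate. σ2 Ki came from [³H]DTG displacement in PC12 cell preparation, a cell line that overexpresses σ2. Both Ki values are triplicate means; ratios above 1 mean σ1-selective.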

Another data set deals with D(2) dopamine receptor (Homo sapiens, UniProt P14416). Description: Binding affinity to dopamine D2. The essentials: as §1
The target in data set [3] is Sigma non-opioid intracellular receptor 1 (Rattus norvegicus, UniProt Q9R0C9). Put plainly: Displacement of [3H]pentazocine from sigma1 receptor in rat brain homogenate. The data set is classed as tissue-based. In outline:
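σ1 affinity was measured by competitive displacement of [³H](+)-pentazocine from rat brain homogenate, using a competitive modification of the Kovacs and Larson protocol. Ki is reported as mean ± SEM from triplicate assays.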

Data set [4] is described as follows: Displacement of [3H]DTG from sigma2 receptor in rat PC12 cells. The note with it: pc-12. A general note: Loss of bound radioactivity is the signal in a displacement assay; it reports binding, not function.
Data set [5] is described as follows: Lipophilicity, log D of the compound. In kind it is physicochemical. The note with it: HPLC retention time. In outline: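 Log D estimated by HPLC retention time on a C-18 column. Mobile phase methanol/0.05 M potassium phosphate buffer (65:35 v/v, pH 7.47) at 0.3 mL/min, UV 254 nm. Calibrated against standards of known log D (aniline, benzene, toluene, cumene, triphenylamine, hexachlorobenzene) using an exponential fit. Injections in triplicate and averaged.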

A short description of data set [6]: Drug uptake in baboon cingulate cortex at 100 MBq, iv. The data set is classed as ADME. The note with it: papio hamadryas, in vivo. In outline:
(§2)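 Anaesthetized Papio hamadryas baboon; radiotracer given iv at 100 MBq in 3 mL saline, specific activity 73 GBq/μmol. Dynamic brain PET started just before injection and ran 60 min. Voxel values were decay-corrected to injection time and converted to % injected dose/mL. Regional time-activity curves came from coregistered regions of interest.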

Data set [7] is described as follows: Drug uptake in baboon frontal cortex at 100 MBq, iv. The note with it: papio hamadryas, in vivo. The data set is classed as ADME, organism-based. In outline: as §2
Data set [8] in a line: Drug uptake in baboon striatum at 100 MBq, iv. In kind it is ADME, organism-based. The note with it: papio hamadryas, in vivo. In outline: as §2
A short description of data set [9]: Drug uptake in baboon brain at 100 MBq, iv in presence of haloperidol. The data set is classed as ADME, organism-based. The note with it: papio hamadryas, in vivo. The essentials:
(§3)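 Anaesthetized Papio hamadryas baboon; radiotracer given iv at 100 MBq in 3 mL saline, specific activity 73 GBq/μmol. Haloperidol (1 mg/kg) given iv 5 min before the tracer. Dynamic PET over 60 min, then whole-body acquisition for 2 min at each of six bed positions. Uptake expressed as decay-corrected % injected dose/mL.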

Data set [10] can be described thus: Drug uptake in baboon liver at 100 MBq, iv in presence of haloperidol. The note with it: papio hamadryas, in vivo. The data set is classed as ADME, organism-based. The essentials: as §3
Data set [11] in a line: Drug uptake in baboon kidney at 100 MBq, iv in presence of haloperidol. The data set is classed as ADME, organism-based. The note with it: papio hamadryas, in vivo. The essentials:
as §3

The nature of data set [12]: Drug uptake in baboon bladder at 100 MBq, iv in presence of haloperidol. In kind it is ADME, organism-based, Urinary bladder. The note with it: papio hamadryas, in vivo. The essentials:
as §3

Chain of D(2) dopamine receptor (P14416 whole entry): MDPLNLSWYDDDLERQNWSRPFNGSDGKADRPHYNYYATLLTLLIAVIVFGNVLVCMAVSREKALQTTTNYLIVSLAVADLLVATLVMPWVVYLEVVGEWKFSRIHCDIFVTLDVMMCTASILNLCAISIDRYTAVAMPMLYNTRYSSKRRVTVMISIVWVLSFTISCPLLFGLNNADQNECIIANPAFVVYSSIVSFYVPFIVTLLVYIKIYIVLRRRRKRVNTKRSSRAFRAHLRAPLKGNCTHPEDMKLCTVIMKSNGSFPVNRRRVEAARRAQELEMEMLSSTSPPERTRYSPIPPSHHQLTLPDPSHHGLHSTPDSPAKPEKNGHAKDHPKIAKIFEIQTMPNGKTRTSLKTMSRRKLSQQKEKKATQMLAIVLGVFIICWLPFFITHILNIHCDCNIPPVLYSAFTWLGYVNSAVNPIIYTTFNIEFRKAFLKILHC
Chain of Sigma non-opioid intracellular receptor 1 (Q9R0C9 whole entry): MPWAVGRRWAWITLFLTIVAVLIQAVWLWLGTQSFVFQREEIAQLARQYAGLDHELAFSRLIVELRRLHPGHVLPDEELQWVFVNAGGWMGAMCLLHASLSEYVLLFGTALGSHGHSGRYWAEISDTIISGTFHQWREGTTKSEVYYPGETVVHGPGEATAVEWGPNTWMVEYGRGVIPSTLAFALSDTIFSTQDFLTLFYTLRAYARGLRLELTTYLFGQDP
Chain of 5-hydroxytryptamine receptor 2B (P41595 whole entry): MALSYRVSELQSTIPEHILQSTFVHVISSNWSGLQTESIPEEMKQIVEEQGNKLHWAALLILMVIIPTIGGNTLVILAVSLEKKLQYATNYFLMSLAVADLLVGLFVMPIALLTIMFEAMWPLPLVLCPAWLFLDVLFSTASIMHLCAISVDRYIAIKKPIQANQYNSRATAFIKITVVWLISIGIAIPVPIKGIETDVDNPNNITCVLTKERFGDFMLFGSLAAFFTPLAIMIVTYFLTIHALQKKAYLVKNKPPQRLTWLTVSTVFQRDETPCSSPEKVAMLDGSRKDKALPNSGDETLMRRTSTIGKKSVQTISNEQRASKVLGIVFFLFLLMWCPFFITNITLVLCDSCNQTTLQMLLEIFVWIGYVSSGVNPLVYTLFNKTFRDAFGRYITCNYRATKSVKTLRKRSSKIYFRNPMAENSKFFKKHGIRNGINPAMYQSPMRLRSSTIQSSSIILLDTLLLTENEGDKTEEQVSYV

`CCCOc1cccc(CN2CCN(Cc3cc4ccccc4o3)CC2)c1`: the Ki in data set [1] amounted to 0.259 µM; in data set [2], 0.774 µM; on D(2) dopamine receptor, 2.98 µM; in data set [3], 0.177 µM; in data set [4] it was 1.92 µM. Further, the Ratio Ki in the data set filed under Rattus norvegicus was 11.
In the case of `CCOc1ccc(CN2CCN(Cc3cc4ccccc4o3)CC2)cc1`, the Ki in data set [1] was 0.262 µM; in data set [2], 3.34 µM; on D(2) dopamine receptor, 4.87 µM; in data set [3], 0.0106 µM; in [4], 0.393 µM. Besides, the Ratio Ki in the data set filed under Rattus norvegicus is 37.
Regarding `COc1ccccc1CN1CCN(Cc2cc3ccccc3o2)CC1`, the inhibition constant (Ki) is 0.0097 µM in data set [1]; 0.806 µM in data set [2]; 5.12 µM at D(2) dopamine receptor; 0.198 µM in data set [3]; 0.089 µM in [4]. Besides, the Ratio Ki in the data set filed under Rattus norvegicus turned out to be 0.45.
In the case of `FCCOc1cccc(CN2CCN(Cc3cc4ccccc4o3)CC2)c1`, the inhibition constant (Ki) in data set [1] came to 0.244 µM; in data set [2], 0.469 µM; at D(2) dopamine receptor, 2.28 µM; in data set [3] it was 0.0497 µM; in data set [4] it was 0.292 µM. Also, the Ratio Ki in the data set listed under Rattus norvegicus was 5.9.
As for `COc1cccc(CN2CCN(Cc3cc4ccccc4o3)CC2)c1`, the Ki stood at 0.028 µM in [1]; 0.373 µM in [2]; 5.73 µM on D(2) dopamine receptor; 0.0163 µM in [3]; 0.0795 µM in [4]. For the same molecule, in the data set listed under Rattus norvegicus, the Ratio Ki stood at 4.9.
As for `CCOc1ccccc1CN1CCN(Cc2cc3ccccc3o2)CC1`, the Ki in [1] worked out at 0.072 µM; in data set [2] it was 0.468 µM; at D(2) dopamine receptor it was 6 µM; in [3] it was 0.0371 µM; in [4], 0.295 µM. Besides, the Ratio Ki in the data set listed under Rattus norvegicus stood at 8.
As for `CCCOc1ccccc1CN1CCN(Cc2cc3ccccc3o2)CC1`, the inhibition constant Ki in data set [1] is 0.116 µM; in data set [2] it was 2.46 µM; on D(2) dopamine receptor it was greater than 10 µM; in data set [3] it was 0.079 µM; in [4], 0.778 µM. The Ratio Ki in the data set listed under Rattus norvegicus stood at 10.
As for `c1ccc(CN2CCN(Cc3cc4ccccc4o3)CC2)cc1`, the Ki is 0.497 µM in data set [1]; 0.833 µM in [2]; greater than 10 µM on D(2) dopamine receptor; 0.0052 µM in data set [3]; 0.24 µM in data set [4]. Also, the Ratio Ki in the data set filed under Rattus norvegicus came to 46.
Regarding `FCCCOc1cccc(CN2CCN(Cc3cc4ccccc4o3)CC2)c1`, the Ki in [1] turned out to be 0.188 µM; in data set [2], 0.599 µM; on D(2) dopamine receptor it was 2.92 µM; in [3], 0.232 µM; in data set [4], 2.37 µM. The Ratio Ki in the data set listed under Rattus norvegicus came to 10.
`COc1ccc(CN2CCN(Cc3cc4ccccc4o3)CC2)cc1`: the Ki came out at 0.015 µM in data set [1]; 2.19 µM in data set [2]; 2.7 µM on D(2) dopamine receptor; 0.0027 µM in data set [3]; 0.103 µM in [4]. Besides, the Ratio Ki in the data set listed under Rattus norvegicus was found to be 38. For the same molecule, the logD in [5] was 3.63.
For the molecule `FCCCOc1ccccc1CN1CCN(Cc2cc3ccccc3o2)CC1`, the Ki in data set [1] is 0.184 µM; in data set [2], 3.38 µM; on D(2) dopamine receptor, greater than 10 µM; in [3], 0.0091 µM; in [4] it was 0.542 µM. The Ratio Ki in the data set listed under Rattus norvegicus turned out to be 60.
In the case of `FCCOc1ccccc1CN1CCN(Cc2cc3ccccc3o2)CC1`, the inhibition constant (Ki) was 0.057 µM in [1]; 3.25 µM in data set [2]; greater than 10 µM at D(2) dopamine receptor; 0.488 µM in data set [3]; 0.535 µM in data set [4]. The Ratio Ki in the data set filed under Rattus norvegicus worked out at 1.1.
In the case of `CCOc1cccc(CN2CCN(Cc3cc4ccccc4o3)CC2)c1`, the Ki is 0.302 µM in data set [1]; 1.72 µM in data set [2]; 4.54 µM on D(2) dopamine receptor; 0.08 µM in data set [3]; 0.238 µM in [4]. The Ratio Ki in the data set listed under Rattus norvegicus is 3.
For the molecule `FCCCOc1ccc(CN2CCN(Cc3cc4ccccc4o3)CC2)cc1`, the Ki in data set [1] is 0.232 µM; in data set [2] it was 3.3 µM; at D(2) dopamine receptor, greater than 10 µM; in data set [3], 0.0147 µM; in data set [4] it was 0.752 µM. Also, the Ratio Ki in the data set filed under Rattus norvegicus was determined as 51.
As for `CCCOc1ccc(CN2CCN(Cc3cc4ccccc4o3)CC2)cc1`, the Ki was 0.655 µM in [1]; 4.72 µM in data set [2]; greater than 10 µM at D(2) dopamine receptor; 0.0538 µM in data set [3]; 2.4 µM in [4]. In addition, the Ratio Ki in the data set filed under Rattus norvegicus was 45.
Take `[11CH3]Oc1ccc(CN2CCN(Cc3cc4ccccc4o3)CC2)cc1`: the Drug uptake entry is “Active” in data set [6]; “Active” in data set [7]; “Active” in data set [8]; “Not Active” in data set [9]; “Not Active” in [10]; “Not Active” in [11]. For the same molecule, the Drug uptake result in [12] was “Not Active”.
